A selection: hits, their analogues and other compounds. The true share with any hit is near 1.8%.
CHRM5 PAM: potentiates acetylcholine response at human M5 receptor. P08912. actives 0.3% (n = 360,000). activation, % at 3 µM. CHO-K1 hM5, Fluo-8 calcium, ACh EC20 PAM; 0% = ACh EC20, 100% = ACh EC100;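 active means activation above the run cutoff, the mean activation of all test compounds plus 3 SD, cut at about 18% in these data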
Target sequence (P08912 whole entry, looked up): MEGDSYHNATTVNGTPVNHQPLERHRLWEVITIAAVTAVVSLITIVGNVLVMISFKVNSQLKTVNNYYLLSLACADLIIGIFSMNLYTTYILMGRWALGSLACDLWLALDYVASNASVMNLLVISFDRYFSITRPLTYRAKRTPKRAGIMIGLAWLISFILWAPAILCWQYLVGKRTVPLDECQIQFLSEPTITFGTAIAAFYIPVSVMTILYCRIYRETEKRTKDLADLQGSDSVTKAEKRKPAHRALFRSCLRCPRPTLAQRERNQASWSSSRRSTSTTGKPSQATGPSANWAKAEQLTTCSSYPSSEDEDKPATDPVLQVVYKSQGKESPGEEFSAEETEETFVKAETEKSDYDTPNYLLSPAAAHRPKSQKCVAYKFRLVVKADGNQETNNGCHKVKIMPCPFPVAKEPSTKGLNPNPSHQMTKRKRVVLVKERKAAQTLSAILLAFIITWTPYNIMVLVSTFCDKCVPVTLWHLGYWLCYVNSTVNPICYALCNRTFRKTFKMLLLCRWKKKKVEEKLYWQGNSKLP
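System: CHO-K1 hM5 cells. Reagent: acetylcholine, EC20 level. Compound dosing: single dose, 3 µM nominal final test concentration. Timing: Post-acetylcholine fluorescence recording 140 s. Detection: Fluo-8 calcium fluorescence. Read-out: % activation, ACh-normalized. Benchmarks: ACh EC20 and EC100 wells. Repeats: singlicate, one well per test compound.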
CHRM4 agonist: CHRM4 agonism in calcium assay | P08173 | CHO-K1 hM4/Gqi5, Fluo-8 calcium fluorescence; vehicle 0%, full acetylcholine response 100% | activation, % at 3 µM | actives 0.14% (n = 360,000);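 active means activation above the run mean over all test wells plus 3 SD, cut at about 32% in these data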;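 further: peak over basal fluorescence ratio per well then scaled between controls; 0% = DMSO wells and 100% = acetylcholine at EC100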
M5 ag: agonists of human muscarinic M5 receptor (CHRM5); CHO-K1 hM5 cells, Fluo-8 calcium fluorescence; 0% DMSO wells, 100% maximal acetylcholine response; activation, % at 3 µM; actives 0.19% (n = 360,000); AID 624037;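 active means activation above the run's mean over test compounds plus 3 SD, cut at about 23% in these data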;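 further: signal is peak over basal fluorescence ratio across the kinetic read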
M5 antag: antagonists of human muscarinic M5 receptor (CHRM5) | P08912 | CHO-hM5 cells, Fluo-8 calcium fluorescence, ACh EC80 | actives 0.59% (n = 360,000) | inhibition, % at 3 µM;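 active means inhibition above a per-plate cutoff, the mean of that plate's test compounds plus 3 SD, cut at about 27% in these data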;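 further: 0% = acetylcholine EC80 with DMSO and 100% = DMSO without agonist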
M4 PAM: CHRM4 positive allosteric modulation; P08173; CHO-K1 hM4/Gqi5, Fluo-8 calcium fluorescence, ACh EC20; 0% = ACh EC20, 100% = maximal ACh; activation, % at 3 µM; actives 0.4% (n = 360,000); AID 624126;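 active means activation above its plate's cutoff, the mean activation of sample wells plus 3 SD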
M4 antag: blocks acetylcholine activation of human M4 receptor. actives 0.73% (n = 360,000). AID 624125. P08173. inhibition, % at 3 µM. CHO-hM4 cells, ACh EC80, Fluo-8 calcium fluorescence;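 active means inhibition above its plate's cutoff, the mean inhibition of sample wells plus 3 SD, cut at about 27% in these data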;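 further: 0% = acetylcholine EC80 with DMSO and 100% = DMSO without agonist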
* hit, by the source's call.

SMILES	CHRM5 PAM	CHRM4 agonist	M5 ag	M5 antag	M4 PAM	M4 antag
Cc1snc(SCc2ccc(F)cc2)c1C#N	2	-1	-3	-4	18*	-11
O=C(NC1CCCCC1)N1CCc2ccccc2C1	-3	1	-6	7	-5	1
CC(O)[C@H]1CC[C@H]2[C@@H]3CC[C@H]4C[C@H](O)CC[C@]4(C)[C@H]3[C@H](O)C[C@]12C (some centres undefined)	6	11	7	0	19	13
Cc1ccc(C)c(OCC(=O)NNC(=O)CCN2CCN(c3ccccc3)CC2)c1	-3	2	2	14	2	10
Cc1[nH]nc(C(=O)NN=Cc2ccccc2Cl)c1N=NN(C)C	-1	0	2	3	3	5
S=C(NCCCc1cnc[nH]1)NCCCN(Cc1ccc(Cl)cc1)c1ccc(Br)cn1	10	3	-2	-9	1	-3
Cc1cccc(NC(=O)CSCC(=O)NNC(=O)c2ccoc2C)c1	-5	1	-3	-3	23*	0
Cc1cc(NC(=O)CN(C)CC(=O)Nc2ccc(Cl)c(C(F)(F)F)c2)no1	-6	6	4	8	23*	-7
O=C(Cc1ccc(-c2ccccc2)cc1)OCC(=O)N1CCCC1=O	-4	3	0	7	-5	-7
COc1cccc(COc2cc3ccccc3nc2C)c1	-16	9	3	31*	-2	24
Oc1ccc2c(c1)OCC1(O)Cc3cc(O)c(O)cc3C21 (centres undefined)	-4	52*	8	6	-17	6
Cc1cc2cc(CNC(=O)c3ccc(S(=O)(=O)N(C)C)cc3)ccc2n1C	-4	2	-1	2	-7	-3
CCn1c(SCC(=O)Nc2ccccc2)nc2c1c(=O)n(C)c(=O)n2C	18*	2	2	1	-4	7
O=C(CCc1ccccc1)N1CCN(c2ccc([N+](=O)[O-])cc2)CC1	-4	10	1	2	29*	-1
CCC(CO)NCC(O)COCc1ccc2c(c1)OCO2 (centres undefined)	0	1	-4	-1	20*	-13
Cc1cc([N+](=O)[O-])nn1CC(=O)N/N=C/c1ccccc1O	1	0	1	2	-9	0
COC(C#CCCN(C)C)(c1ccccc1)c1ccccc1	-19	1	-8	94*	-18	35*
CCOC(=O)N1CCN(C(=O)COC(=O)COc2c(C)cc(C)cc2C)CC1	4	1	1	5	24*	-15
CC(NC(=O)Cc1ccccc1)C(=O)O (centres undefined)	3	0	5	-7	2	-4
Cc1ccc(NC(=O)COc2cccc(Oc3ccccc3)c2)cc1S(=O)(=O)N1CCOCC1	-30	13	4	11	-11	21
CCOCCN1CCN(C2c3ccccc3CSc3ccccc32)CC1 (centres undefined)	-30	0	-20	100*	-15	99*
COc1ccc(CNC(=O)Cn2nc(Cc3cccnc3)c3ccccc3c2=O)cc1	-1	2	2	-2	0	-5
COc1ccc(C)cc1Nc1n[n+](-c2ccccc2)c(-c2cc(OC)c(OC)cc2Br)s1	-3	1	-8	22	10	-14
O=C(Nc1ccccc1)Nc1ccc2c(c1)CCC2	-10	11	0	22	-11	2
O=C(CN1CCOCC1)NCCc1ccccc1	0	7	0	0	24*	24
Cc1ccc(C)c(N2CCN(S(=O)(=O)c3ccc4c(c3)NC(=O)CC(=O)N4)CC2)c1	-19	1	-3	4	-17	88*
CC1(C(=O)N2CCN(C(=O)c3ccco3)CC2)CC1(Br)Br (centres undefined)	4	3	-1	-8	3	-1
COC(=O)CSc1nc(-c2cccs2)ccc1C#N	-8	4	-4	3	-30	74*
